# According to publication PMC8049015 (Journal of Clinical Pharmacology, 2020):
# Read-outs that look alike come from different tables or passages of the source. Marks after values point to notes of the source that are not given here.
# How the values were obtained:
# [1] = test system: subjects with moderate to severe atopic dermatitis; assay: Exposure‐response logistic regression models; format: in vivo, human; conditions: logit scale; week 16, NRI; estimate
# In short: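 Week-16 EASI-75, EASI-90 and IGA 0/1 responses from 167 phase 2b adults were each fitted by logistic regression with an Emax link, with estimates on the logit scale. The exposure was individual steady-state Cavg from empirical Bayesian population-PK parameters. Drug effect was tested by likelihood ratio at P < .01. Covariates were selected stepwise (entry P < .01, removal P < .001). Models were chosen by AIC, fit and precision.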
# [2] = test system: subjects with moderate to severe atopic dermatitis; assay: Phase 2b dose‐ranging study, observed efficacy in week 16; format: in vivo, human; conditions: week 16, NRI
# [3] = format: in vivo, human; conditions: steady state, median (5th to 95th percentiles), model‐predicted
# In short: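 Plasma exposures at steady state over a dosing interval (median, 5th–95th percentiles) were predicted by a 2-compartment population-PK model for the oral extended-release once-daily regimens. Absorption was mixed zero- and first-order with a lag time. Sparse samples from weeks 2 and 4 (predose) and weeks 8, 12 and 16 (any time) were assayed by validated LC-MS.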
# [4] = test system: subjects with moderate to severe atopic dermatitis; conditions: week 16, placebo 23%, cited from earlier work
# [5] = 7.5, 15, 30 mg once daily, 16 weeks; cited from earlier work
# [6] = test system: subjects with moderate to severe RA; conditions: cited from earlier work
# [7] = cited from earlier work
# [8] = test system: moderate to severe atopic dermatitis; conditions: phase 3 studies; cited from earlier work
# [9] = 15 mg once daily extended‐release
compound,measurement,setting,value
CC[C@@H]1CN(C(=O)NCC(F)(F)F)C[C@@H]1c1cnc2cnc3[nH]ccc3n12 [upadacitinib],"Emax, probability of achieving EASI‐75",[1],5.35 (17% ^a )
same,"Emax, probability of achieving EASI‐90",[1],6.2 (13% ^a )
same,"Emax, probability of achieving IGA 0/1",[1],5.78 (12% ^a )
same,Observed percentage of subjects achieving EASI‐75,[2]; 7.5 mg once daily,[29] %
same,Observed percentage of subjects achieving EASI‐90,[2]; 7.5 mg once daily,[14] %
same,Observed percentage of subjects achieving IGA 0/1,[2]; 7.5 mg once daily,[14] %
same,Observed percentage of subjects achieving EASI‐90,[2]; 15 mg once daily,[26] %
same,Observed percentage of subjects achieving IGA 0/1,[2]; 15 mg once daily,[31] %
same,Observed percentage of subjects achieving EASI‐90,[2]; 30 mg once daily,[50] %
same,Observed percentage of subjects achieving IGA 0/1,[2]; 30 mg once daily,[50] %
same,Cmin,[3]; 7.5 mg once daily extended‐release,2.0 (0.56‐6.2) ng/mL
same,Cmax,[3]; [9],41.2 (27.7‐65.8) ng/mL
same,Cmin,[3]; [9],2.7 (1.2‐11.3) ng/mL
same,Cmin,[3]; 30 mg once daily extended‐release,6.6 (2.1‐22.1) ng/mL
same,Mean improvement in EASI from baseline,[4]; 7.5 mg once daily,39%
same,Mean improvement in EASI from baseline,[4]; 15 mg once daily,62%
same,Mean improvement in EASI from baseline,[4]; 30 mg once daily,74%
same,Dose relationship for serious infections or overall incidence of adverse events,[5],no dose relationship was observed
same,Dose‐limiting safety events,[5],No dose‐limiting safety events were observed
same,"Estimated increase in the percentage of subjects achieving ACR 20/50/70 responses or DAS‐28 low disease activity and clinical remission, 30 mg once daily compared with 15 mg once daily exposures",[6],< 5%
same,Oral bioavailability of the extended‐release tablet relative to the same dose of the immediate‐release formulation,[7],76%
same,Dose proportionality of plasma exposure,[7]; over the evaluated dose range across clinical studies,approximately dose proportional
same,Accumulation with repeated dosing,[7]; twice daily immediate‐release or once daily extended‐release,no significant accumulation
dupilumab,Patients who achieved no or almost no disease activity,[8],< 40%
